Data from ChEMBL document CHEMBL1121439, “Accumulation of drugs by guinea pig isolated atria. Quantitative correlations” (J Med Chem, 1980).

What was measured:
[1] = Tested for the dissociation constant of the compound; assay type: ADME
Cavia porcellus = species: Cavia porcellus; experiment: Ability to bind to guinea pig atrial homogenate; conditions: Cardiac atrium
In short: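 Guinea pig left and right atria were blotted 90 s, weighed, and homogenized (6%, g/v) in ice-cold 0.067 M Sørensen phosphate buffer, pH 7.4, for three 20-s bursts. Radiolabeled drug (3.3×10^-6 M) was incubated with 4% (g/v) homogenate for 90 min at room temperature under partial saturation. Total aliquot and supernatant after 145000g, 15 h, 25 °C were counted. Result given as log B/F.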

[2] = Partition coefficient (logP); assay type: physicochemical; conditions: octanol/water
Albumin [3] = molecular target: T1, Albumin (Homo sapiens, UniProt P02768); experiment: Ability to bind to human serum albumin (HSA)
T1 sequence (P02768 whole entry): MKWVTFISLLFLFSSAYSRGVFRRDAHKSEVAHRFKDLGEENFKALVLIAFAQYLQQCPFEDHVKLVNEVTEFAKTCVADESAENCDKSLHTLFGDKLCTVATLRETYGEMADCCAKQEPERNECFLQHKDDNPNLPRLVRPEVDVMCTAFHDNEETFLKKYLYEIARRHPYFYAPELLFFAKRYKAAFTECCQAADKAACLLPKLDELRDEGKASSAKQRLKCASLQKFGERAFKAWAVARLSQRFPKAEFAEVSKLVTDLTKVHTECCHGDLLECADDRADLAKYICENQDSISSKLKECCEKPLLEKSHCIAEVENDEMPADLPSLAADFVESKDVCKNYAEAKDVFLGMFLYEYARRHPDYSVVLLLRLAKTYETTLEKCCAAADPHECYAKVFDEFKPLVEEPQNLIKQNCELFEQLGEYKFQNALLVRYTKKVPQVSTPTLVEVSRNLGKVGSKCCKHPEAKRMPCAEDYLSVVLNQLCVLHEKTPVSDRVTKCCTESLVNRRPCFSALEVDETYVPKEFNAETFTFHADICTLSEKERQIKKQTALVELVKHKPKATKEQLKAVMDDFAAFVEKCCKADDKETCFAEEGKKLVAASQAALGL

Albumin [4] = molecular target: T1, Albumin; experiment: Ability to bind to human serum albumin
In short: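 Purified human serum albumin, 4% (g/v), with radiolabeled drug at 3.3×10^-6 M in 0.067 M Sørensen phosphate buffer pH 7.4 (partial saturation). Incubated 90 min at room temperature. Radioactivity counted in an aliquot before and after centrifugation at 145000g for 15 h at 25 °C. Binding expressed as log B/F.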

Row | SMILES | pKa [1] | Log B/F (Cavia porcellus) | logP ([2]; read-out: logP) | logP [2] | Log B/F (Albumin [3]) | Log B/F (Albumin [4])
1 | COc1ccc(CCN(C)CCCC(C#N)(c2ccc(OC)c(OC)c2)C(C)C)cc1OC (configuration not stated) | 9.2 | 0.114 | – | – | – | –
2 | OC[C@H]1O[C@@](CO)(O[C@H]2O[C@H](CO)[C@@H](O)[C@H](O)[C@H]2O)[C@@H](O)[C@@H]1O | – | -4 | – | – | – | –
3 | C=CCc1ccccc1OCC(O)CNC(C)C (configuration not stated) [ALPRENOLOL] | – | -0.158 | 3.1 | – | – | –
4 | CCCNC(C)C(=O)Nc1c(C)csc1C(=O)OC (configuration not stated) [ARTICAINE] | 7.8 | -0.739 | – | 2.41 | -0.281 | –
5 | O=C1CCC(c2ccccc2)(C2CCN(Cc3ccccc3)CC2)C(=O)N1 (configuration not stated) [BENZETIMIDE] | – | -0.184 | 3.55 | – | – | 0.087
6 | C[C@@H]1C[C@H]2[C@@H]3CCC4=CC(=O)C=C[C@]4(C)[C@@]3(F)[C@@H](O)C[C@]2(C)[C@@]1(O)C(=O)CO [DEXAMETHASONE] | – | – | 1.74 | – | – | –
7 | C[C@H]1O[C@@H](O[C@H]2[C@@H](O)C[C@H](O[C@H]3[C@@H](O)C[C@H](O[C@H]4CC[C@@]5(C)[C@H](CC[C@@H]6[C@@H]5CC[C@]5(C)[C@@H](C7=CC(=O)OC7)CC[C@]65O)C4)O[C@@H]3C)O[C@@H]2C)C[C@H](O)[C@@H]1O [DIGITOXIN] | – | – | 1.76 | – | 3.222 | –
8 | O=C(O)[C@H]1O[C@@H](O)[C@H](O)[C@@H](O)[C@@H]1O [GLUCURONATE] | 3.2 | -4 | -2.57 | – | -2 | –
9 | COc1ccc2c(c1)c(CC(=O)O)c(C)n2C(=O)c1ccc(Cl)cc1 [INDOMETHACIN] | – | – | 2 | – | – | –
10 | COCCc1ccc(OCC(O)CNC(C)C)cc1 (configuration not stated) [METOPROLOL] | – | – | 2.34 | – | – | –
11 | CCC1(c2ccccc2)C(=O)NC(=O)NC1=O [PHENOBARBITAL] | 7.5 | – | 1.43 | – | 0.11 | –
12 | CCC(c1ccccc1)c1c(O)c2ccccc2oc1=O (configuration not stated) [PHENPROCOUMON] | 5 | – | 3.62 | – | 2.128 | –
